Measurements: ChEMBL document CHEMBL3774321, “Systematic diversification of benzylidene heterocycles yields novel inhibitor scaffolds selective for Dyrk1A, Clk1 and CK2” (Eur J Med Chem, 2016)
Each block holds one molecule with its values, some of them ahead of it. The source made the active and inactive calls. The calls are words filed in the database; no cut-off is given here.

Key:
[1] = system: Plasma; assay: Metabolic stability in rat plasma assessed as drug degradation at 1 uM after 120 mins by LC-MS/MS analysis; assay type: ADME, cell-free; details: 2 h
In short: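 Compound (1 µM) in pooled heparinised rat plasma at 37 °C, sampled at 0, 5, 15, 30, 60 and 120 min. Reaction stopped with 5 volumes of cold acetonitrile containing internal standard. Remaining compound was measured by LC-MS/MS; means of two experiments.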

[2] = molecular target: Dual specificity tyrosine-phosphorylation-regulated kinase 3 (Homo sapiens) (UniProt O43781); assay: Inhibition of full length recombinant human GST-tagged DYRK3 expressed in baculovirus expression system at 5 uM by lantha screen kinase binding assay relative to control
[3] = molecular target: Calcium/calmodulin-dependent protein kinase type II subunit alpha (Homo sapiens) (UniProt Q9UQM7); assay: Inhibition of full length recombinant human His-tagged CAMK2A expressed in baculovirus expression system at 5 uM by lantha screen kinase binding assay relative to control
[4] = molecular target: Casein kinase I isoform gamma-3 (Homo sapiens) (UniProt Q9Y6M4); assay: Inhibition of full length recombinant human GST-tagged CSNK1G3 expressed in baculovirus expression system at 5 uM by lantha screen kinase binding assay relative to control
[5] = molecular target: Cyclin-dependent kinase 5/CDK5 activator 1 (Homo sapiens) (UniProt Q00535+Q15078); assay: Inhibition of full length recombinant human GST-tagged, His-tagged CDK5/p25 expressed in baculovirus expression system at 5 uM by lantha screen kinase binding assay
[6] = molecular target: Mitogen-activated protein kinase 14 (Homo sapiens) (UniProt Q16539); assay: Inhibition of full length recombinant human GST-tagged MAPK14 expressed in Escherichia coli at 5 uM by lantha screen kinase binding assay relative to control
[7] = molecular target: Myosin light chain kinase, smooth muscle (Homo sapiens) (UniProt Q15746); assay: Inhibition of recombinant human GST-tagged MYLK expressed in baculovirus expression system at 5 uM by lantha screen kinase binding assay relative to control
In short: (§1)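 Binding-displacement format: the compound competes with an Alexa Fluor-conjugated tracer for binding to the kinase ATP site, rather than a peptide phosphorylation read-out.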

[8] = molecular target: Dual specificity protein kinase CLK4 (Homo sapiens, UniProt Q9HAZ1); details: 5 uM
[9] = molecular target: Tyrosine-protein kinase ABL1 (Homo sapiens) (UniProt P00519); assay: Inhibition of recombinant human His-tagged ABL1 expressed in baculovirus expression system at 5 uM by lantha screen kinase binding assay relative to control; in short: as §1
[10] = molecular target: Serine/threonine-protein kinase D2 (Homo sapiens) (UniProt Q9BZL6); assay: Inhibition of full length recombinant human GST-tagged PRKD2 expressed in baculovirus expression system at 5 uM by lantha screen kinase binding assay relative to control
[11] = molecular target: Casein kinase I isoform delta (Homo sapiens) (UniProt P48730); assay: Inhibition of full length recombinant human GST-tagged CSNK1D expressed in baculovirus expression system at 5 uM by lantha screen kinase binding assay relative to control
[12] = molecular target: T1, Dual specificity protein kinase CLK3 (Homo sapiens, UniProt P49761); assay: Inhibition of recombinant human GST-tagged CLK3 expressed in baculovirus expression system at 5 uM by lantha screen kinase binding assay relative to control; in short: as §1
Target sequence in this assay (P49761 whole entry, looked up): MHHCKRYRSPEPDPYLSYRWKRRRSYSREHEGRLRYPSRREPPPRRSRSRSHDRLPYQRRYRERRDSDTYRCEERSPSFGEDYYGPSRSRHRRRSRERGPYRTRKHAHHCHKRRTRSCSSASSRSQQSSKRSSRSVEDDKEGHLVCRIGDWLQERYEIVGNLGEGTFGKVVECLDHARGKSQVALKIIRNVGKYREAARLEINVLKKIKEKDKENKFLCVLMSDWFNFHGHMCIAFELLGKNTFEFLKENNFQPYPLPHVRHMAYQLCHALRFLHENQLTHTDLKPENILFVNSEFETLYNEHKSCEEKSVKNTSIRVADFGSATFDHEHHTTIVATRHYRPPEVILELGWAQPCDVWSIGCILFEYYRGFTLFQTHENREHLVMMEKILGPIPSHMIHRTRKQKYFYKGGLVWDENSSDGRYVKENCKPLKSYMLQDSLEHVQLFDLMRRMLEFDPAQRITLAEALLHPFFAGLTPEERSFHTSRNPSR

[13] = molecular target: T2, Epidermal growth factor receptor (Homo sapiens, UniProt P00533); assay: Inhibition of recombinant human GST-tagged EGFR expressed in baculovirus expression system at 5 uM by lantha screen kinase binding assay relative to control; in short: as §1
[14] = molecular target: Proto-oncogene tyrosine-protein kinase ROS (Homo sapiens) (UniProt P08922); assay: Inhibition of recombinant human GST-tagged ROS1 expressed in baculovirus expression system at 1 uM by lantha screen kinase binding assay relative to control; in short: as §1
[15] = molecular target: Serine/threonine-protein kinase 17A (Homo sapiens, UniProt Q9UEE5); assay: Inhibition of STK17A (unknown origin)
[16] = molecular target: T2, Epidermal growth factor receptor; assay: Inhibition of recombinant human GST-tagged EGFR expressed in baculovirus expression system at 1 uM by lantha screen kinase binding assay relative to control; in short: as §1
[17] = molecular target: Casein kinase I isoform epsilon (Homo sapiens) (UniProt P49674); assay: Inhibition of full length recombinant human His-tagged CSNK1E expressed in baculovirus expression system at 1 uM by lantha screen kinase binding assay relative to control
[18] = molecular target: Serine/threonine-protein kinase pim-1 (Homo sapiens, UniProt P11309); assay: Inhibition of PIM1 (unknown origin)
In short: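 Calculated from means of duplicates differing by less than 7%.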

[19] = molecular target: Glycogen synthase kinase-3 beta (Homo sapiens) (UniProt P49841); assay: Inhibition of full length recombinant human His-tagged GSK3beta expressed in baculovirus expression system at 1 uM by lantha screen kinase binding assay relative to control; in short: as §1
[20] = molecular target: Casein kinase I isoform gamma-3 (Homo sapiens) (UniProt Q9Y6M4); assay: Inhibition of full length recombinant human GST-tagged CSNK1G3 expressed in baculovirus expression system at 1 uM by lantha screen kinase binding assay relative to control
[21] = molecular target: Dual specificity tyrosine-phosphorylation-regulated kinase 3 (Homo sapiens) (UniProt O43781); assay: Inhibition of full length recombinant human GST-tagged DYRK3 expressed in baculovirus expression system at 1 uM by lantha screen kinase binding assay relative to control
[22] = molecular target: Dual specificity tyrosine-phosphorylation-regulated kinase 4 (Homo sapiens) (UniProt Q9NR20); assay: Inhibition of full length recombinant human GST-tagged DYRK4 expressed in baculovirus expression system at 1 uM by lantha screen kinase binding assay relative to control
[23] = molecular target: T1, Dual specificity protein kinase CLK3; assay: Inhibition of recombinant human GST-tagged CLK3 expressed in baculovirus expression system at 1 uM by lantha screen kinase binding assay relative to control; in short: as §1
Target sequence in this assay (P49761 whole entry, looked up): as above

[24] = molecular target: Casein kinase I isoform gamma-2 (Homo sapiens) (UniProt P78368); assay: Inhibition of full length recombinant human His-tagged CSNK1G2 expressed in baculovirus expression system at 1 uM by lantha screen kinase binding assay relative to control
[25] = molecular target: Serine/threonine-protein kinase D2 (Homo sapiens) (UniProt Q9BZL6); assay: Inhibition of full length recombinant human GST-tagged PRKD2 expressed in baculovirus expression system at 1 uM by lantha screen kinase binding assay relative to control
[26] = molecular target: Dual specificity protein kinase CLK2 (Homo sapiens) (UniProt P49760); assay: Inhibition of recombinant human GST-tagged CLK2 expressed in baculovirus expression system at 1 uM by lantha screen kinase binding assay relative to control; in short: as §1
[27] = molecular target: T1, Dual specificity protein kinase CLK3; assay: Inhibition of recombinant human GST-tagged CLK3 expressed in baculovirus expression system by lantha screen kinase binding assay; in short: as §1
Target sequence in this assay (P49761 whole entry): as the sequence (P49761 whole entry, looked up) above

[28] = molecular target: Serine/threonine-protein kinase pim-2 (Homo sapiens) (UniProt Q9P1W9); assay: Inhibition of full length recombinant human GST-tagged PIM2 expressed in baculovirus expression system at 1 uM by lantha screen kinase binding assay relative to control
[29] = molecular target: Mitogen-activated protein kinase 8 (Homo sapiens) (UniProt P45983); assay: Inhibition of full length recombinant human His-tagged MAPK8 expressed in baculovirus expression system at 1 uM by lantha screen kinase binding assay relative to control; in short: as §1
[30] = molecular target: Homeodomain-interacting protein kinase 1 (Homo sapiens) (UniProt Q86Z02); assay: Inhibition of recombinant human N-terminal GST-tagged HIPK1 expressed in baculovirus expression system at 1 uM by lantha screen kinase binding assay relative to control; in short: as §1
[31] = molecular target: Mitogen-activated protein kinase kinase kinase 9 (Homo sapiens) (UniProt P80192); assay: Inhibition of recombinant human GST-tagged MAP3K9 expressed in baculovirus expression system at 1 uM by lantha screen kinase binding assay relative to control; in short: as §1

Chain of Casein kinase I isoform gamma-3 (Homo sapiens) (Q9Y6M4 whole entry, looked up, canonical isoform): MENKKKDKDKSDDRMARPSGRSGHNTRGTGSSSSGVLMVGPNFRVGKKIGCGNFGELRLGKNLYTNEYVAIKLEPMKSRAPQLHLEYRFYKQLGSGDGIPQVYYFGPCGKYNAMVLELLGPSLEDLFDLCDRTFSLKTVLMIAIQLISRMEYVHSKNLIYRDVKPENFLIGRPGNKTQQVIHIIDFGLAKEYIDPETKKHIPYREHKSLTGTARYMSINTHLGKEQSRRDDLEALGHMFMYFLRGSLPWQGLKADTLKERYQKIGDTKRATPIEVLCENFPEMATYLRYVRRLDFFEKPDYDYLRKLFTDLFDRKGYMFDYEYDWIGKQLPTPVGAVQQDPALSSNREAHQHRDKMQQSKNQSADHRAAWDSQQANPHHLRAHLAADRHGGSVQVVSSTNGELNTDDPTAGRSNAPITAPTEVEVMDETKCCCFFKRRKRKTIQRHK
Chain of Serine/threonine-protein kinase D2 (Homo sapiens) (Q9BZL6 whole entry, canonical isoform): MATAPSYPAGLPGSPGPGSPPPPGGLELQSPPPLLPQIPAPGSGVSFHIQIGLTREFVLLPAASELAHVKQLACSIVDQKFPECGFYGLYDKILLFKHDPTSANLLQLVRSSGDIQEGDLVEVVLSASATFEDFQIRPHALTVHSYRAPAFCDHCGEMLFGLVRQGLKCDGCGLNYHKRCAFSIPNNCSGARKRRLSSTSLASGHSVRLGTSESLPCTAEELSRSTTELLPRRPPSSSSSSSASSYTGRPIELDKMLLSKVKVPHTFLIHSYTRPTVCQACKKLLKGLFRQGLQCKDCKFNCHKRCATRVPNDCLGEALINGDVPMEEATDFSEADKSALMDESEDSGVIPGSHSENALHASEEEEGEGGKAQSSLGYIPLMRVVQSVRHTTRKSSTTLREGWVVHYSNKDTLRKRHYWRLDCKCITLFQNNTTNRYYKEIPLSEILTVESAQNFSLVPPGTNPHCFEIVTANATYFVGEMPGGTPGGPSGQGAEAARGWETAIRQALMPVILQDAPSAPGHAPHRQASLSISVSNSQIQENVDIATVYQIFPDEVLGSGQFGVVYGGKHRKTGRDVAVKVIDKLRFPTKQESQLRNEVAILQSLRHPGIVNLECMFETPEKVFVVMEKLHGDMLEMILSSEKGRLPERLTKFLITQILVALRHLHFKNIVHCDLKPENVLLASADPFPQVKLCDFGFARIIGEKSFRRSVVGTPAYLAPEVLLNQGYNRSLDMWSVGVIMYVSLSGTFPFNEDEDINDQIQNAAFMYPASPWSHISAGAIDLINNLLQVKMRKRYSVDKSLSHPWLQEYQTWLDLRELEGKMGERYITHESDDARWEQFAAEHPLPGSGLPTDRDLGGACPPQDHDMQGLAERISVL
T2 sequence (P00533 whole entry): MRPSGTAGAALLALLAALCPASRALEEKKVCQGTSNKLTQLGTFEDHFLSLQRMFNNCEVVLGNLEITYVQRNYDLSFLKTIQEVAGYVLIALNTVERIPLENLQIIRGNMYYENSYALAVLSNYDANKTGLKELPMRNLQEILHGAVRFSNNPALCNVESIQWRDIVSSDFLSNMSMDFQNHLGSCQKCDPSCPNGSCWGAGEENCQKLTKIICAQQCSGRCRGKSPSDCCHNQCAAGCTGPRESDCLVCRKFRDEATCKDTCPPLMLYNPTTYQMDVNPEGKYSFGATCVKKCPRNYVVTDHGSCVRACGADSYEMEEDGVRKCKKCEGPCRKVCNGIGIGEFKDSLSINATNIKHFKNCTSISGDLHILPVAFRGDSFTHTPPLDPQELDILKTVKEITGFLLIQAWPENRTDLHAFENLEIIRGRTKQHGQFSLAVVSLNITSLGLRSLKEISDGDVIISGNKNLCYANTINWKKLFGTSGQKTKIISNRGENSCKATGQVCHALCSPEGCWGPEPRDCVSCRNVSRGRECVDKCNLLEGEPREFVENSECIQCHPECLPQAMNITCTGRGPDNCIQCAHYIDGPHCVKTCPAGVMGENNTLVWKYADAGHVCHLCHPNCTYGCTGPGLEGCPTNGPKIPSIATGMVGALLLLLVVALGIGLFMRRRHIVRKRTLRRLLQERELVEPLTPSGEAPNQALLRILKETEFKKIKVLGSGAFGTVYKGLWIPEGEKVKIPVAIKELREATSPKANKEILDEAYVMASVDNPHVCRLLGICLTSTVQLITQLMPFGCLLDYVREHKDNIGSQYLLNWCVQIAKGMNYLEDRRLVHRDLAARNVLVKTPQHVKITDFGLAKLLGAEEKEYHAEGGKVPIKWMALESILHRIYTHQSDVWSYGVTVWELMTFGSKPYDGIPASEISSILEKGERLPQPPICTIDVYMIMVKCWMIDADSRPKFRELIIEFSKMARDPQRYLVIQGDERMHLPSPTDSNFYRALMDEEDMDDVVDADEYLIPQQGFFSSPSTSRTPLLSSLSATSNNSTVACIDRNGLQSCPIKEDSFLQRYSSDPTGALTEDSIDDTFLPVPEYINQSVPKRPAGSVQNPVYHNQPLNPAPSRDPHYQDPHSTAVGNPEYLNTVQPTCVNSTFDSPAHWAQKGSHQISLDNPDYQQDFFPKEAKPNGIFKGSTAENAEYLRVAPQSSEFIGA
Chain of Dual specificity tyrosine-phosphorylation-regulated kinase 3 (Homo sapiens) (O43781 whole entry): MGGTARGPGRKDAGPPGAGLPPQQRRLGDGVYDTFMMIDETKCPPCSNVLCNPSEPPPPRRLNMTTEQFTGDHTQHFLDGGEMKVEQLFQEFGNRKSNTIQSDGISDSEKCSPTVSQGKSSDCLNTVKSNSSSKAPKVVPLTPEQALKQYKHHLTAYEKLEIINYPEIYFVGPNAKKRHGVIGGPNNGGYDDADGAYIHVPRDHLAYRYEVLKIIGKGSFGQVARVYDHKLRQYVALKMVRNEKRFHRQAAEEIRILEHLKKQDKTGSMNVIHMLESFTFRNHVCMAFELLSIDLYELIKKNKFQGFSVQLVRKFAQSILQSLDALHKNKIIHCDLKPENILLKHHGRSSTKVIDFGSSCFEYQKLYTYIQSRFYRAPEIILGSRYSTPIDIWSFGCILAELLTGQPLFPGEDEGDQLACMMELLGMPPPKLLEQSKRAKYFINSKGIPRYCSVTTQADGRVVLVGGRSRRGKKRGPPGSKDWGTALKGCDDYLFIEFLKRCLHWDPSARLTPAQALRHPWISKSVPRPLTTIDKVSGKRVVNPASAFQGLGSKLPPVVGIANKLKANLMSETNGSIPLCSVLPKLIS
Chain of Glycogen synthase kinase-3 beta (Homo sapiens) (P49841 whole entry, looked up, canonical isoform): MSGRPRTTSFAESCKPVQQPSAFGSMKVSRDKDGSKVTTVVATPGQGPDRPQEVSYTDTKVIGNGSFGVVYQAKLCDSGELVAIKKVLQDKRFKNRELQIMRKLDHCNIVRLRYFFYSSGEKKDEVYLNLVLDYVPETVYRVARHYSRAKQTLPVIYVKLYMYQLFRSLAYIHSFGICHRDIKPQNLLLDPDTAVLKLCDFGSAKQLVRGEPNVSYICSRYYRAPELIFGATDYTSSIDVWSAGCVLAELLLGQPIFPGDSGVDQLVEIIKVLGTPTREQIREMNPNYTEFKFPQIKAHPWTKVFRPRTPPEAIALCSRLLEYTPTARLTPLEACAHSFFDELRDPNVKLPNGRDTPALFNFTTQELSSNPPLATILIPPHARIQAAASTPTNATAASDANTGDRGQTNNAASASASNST
Chain of Serine/threonine-protein kinase pim-1 (P11309 whole entry): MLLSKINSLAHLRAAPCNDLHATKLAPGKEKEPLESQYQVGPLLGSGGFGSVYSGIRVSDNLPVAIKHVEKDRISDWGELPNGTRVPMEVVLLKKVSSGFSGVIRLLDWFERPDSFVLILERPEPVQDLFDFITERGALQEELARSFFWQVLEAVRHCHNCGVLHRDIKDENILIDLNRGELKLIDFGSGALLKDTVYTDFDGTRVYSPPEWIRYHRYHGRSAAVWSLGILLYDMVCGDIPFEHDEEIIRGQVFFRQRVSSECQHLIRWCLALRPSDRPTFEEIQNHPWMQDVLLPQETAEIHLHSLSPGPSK
Chain of Cyclin-dependent kinase 5/CDK5 activator 1 (Homo sapiens) (Q00535 whole entry): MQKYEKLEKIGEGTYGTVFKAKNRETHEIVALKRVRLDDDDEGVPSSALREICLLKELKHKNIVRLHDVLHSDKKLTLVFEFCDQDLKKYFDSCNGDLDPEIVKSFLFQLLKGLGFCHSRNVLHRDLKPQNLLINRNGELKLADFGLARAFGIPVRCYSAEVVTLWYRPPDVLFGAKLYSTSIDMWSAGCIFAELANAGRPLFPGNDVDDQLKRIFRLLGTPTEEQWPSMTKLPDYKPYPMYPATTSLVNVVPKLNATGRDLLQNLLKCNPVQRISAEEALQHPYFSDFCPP
Chain of Cyclin-dependent kinase 5/CDK5 activator 1 (Homo sapiens) (Q15078 99-307 partner limits assumed): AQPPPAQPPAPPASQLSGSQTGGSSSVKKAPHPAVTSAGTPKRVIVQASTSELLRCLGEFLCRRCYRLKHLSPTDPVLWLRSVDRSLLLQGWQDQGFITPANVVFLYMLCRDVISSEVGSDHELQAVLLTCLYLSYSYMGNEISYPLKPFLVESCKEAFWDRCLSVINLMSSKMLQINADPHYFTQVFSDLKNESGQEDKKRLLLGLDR

Stability [1]: Stable
SMILES: CC1C/C(=C\c2ccc3c(c2)CCO3)C(=O)O1 (stereo unspecified)

inhibition [2]: 7%
inhibition [3]: inactive
inhibition [4]: inactive
inhibition [5]: inactive
inhibition [6]: inactive
inhibition [7]: inactive
inhibition [8]: 98%
inhibition [9]: 6%
inhibition [10]: inactive
inhibition [11]: inactive
inhibition [12]: 44%
inhibition [13]: inactive
SMILES: O=C1NC(=S)S/C1=C\c1ccc2ncsc2c1

inhibition [14]: 5%
IC50 [15]: 12.8 nM
inhibition [16]: inactive
inhibition [17]: 1%
IC50 [18]: 103 nM
inhibition [19]: 10%
inhibition [20]: 17%
inhibition [21]: 84%
inhibition [22]: 39%
inhibition [23]: 95%
inhibition [24]: 43%
inhibition [25]: 19%
inhibition [26]: 80%
IC50 [27]: 86.6 nM
inhibition [28]: 31%
inhibition [29]: 7%
inhibition [30]: 33%
inhibition [31]: 2%
SMILES: O=C1NC(=S)S/C1=C\c1ccc2ncccc2c1
